# Experimental data from article PMC12217622 (Nature Communications, 2025).
# Experiments:
# [1] = test system: R. irregularis DAOM 197198; assay: Stimulation of AMF root-length colonization by LCO and CO4 treatments in wheat; format: in vivo, Triticum aestivum; conditions: 10^−7 M treatment
# Summary of the method: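 Fielder wheat carried a pZmUBI:BdLYR2-cmyc cassette or empty vector, two lines each. Surface-sterilised seeds were germinated 1 week at 4 °C and 3 days at 25 °C, then planted in attapulgite with 500 R. irregularis DAOM 197198 spores. Plants got 0.5x Long Ashton (7.5 µM NaH2PO4) with 10^-7 M LCO or CO4 or 0.05% acetonitrile at start, 2 and 4 weeks. Roots were stained at 5–6 wpi; colonization was normalised to untreated controls; Kruskal-Wallis test.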
# TaLYR2D = assay: Radiolabelled LCO binding to membrane fractions, TaLYR2D; design: species or system Triticum aestivum; conditions: 2 µM competitor
# Summary of the method: (§1)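 N. benthamiana leaves (~20 g) were homogenised at 4 °C in Tris pH 8.5, sucrose, EDTA, DTT, PVPP and protease inhibitors, then spun at 3000 x g and 45,000 x g. The pellet was resuspended in 25 mM Na cacodylate pH 6, 1 mM MgCl2, 1 mM CaCl2, 250 mM sucrose. 35S-LCO (enzymatic NodH sulfation) was bound for 1 h on ice, then filtered through glass fibre, washed and counted by scintillation. Three technical replicates.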
# MtLYR8 = assay: Radiolabelled LCO binding to membrane fractions, MtLYR8; design: species or system Medicago truncatula; conditions: 2 µM competitor
# Summary of the method: as §1
# TaLYR2B = assay: Radiolabelled LCO binding to membrane fractions, TaLYR2B; design: species or system Triticum aestivum; conditions: 2 µM competitor
# Summary of the method: as §1
# TaLYR2A = assay: Radiolabelled LCO binding to membrane fractions, TaLYR2A; design: species or system Triticum aestivum; conditions: 2 µM competitor
# Summary of the method: as §1
competition of LCO binding (TaLYR2D),competition of LCO binding (MtLYR8),competition of LCO binding (TaLYR2B),competition of LCO binding (TaLYR2A),SMILES,effect on AMF colonization ([1]; control wheat plants (empty vector)),effect on AMF colonization ([1]; transgenic wheat plants pUbi:BdLYR2)
complete competition,complete competition,complete competition,complete competition,CC(=O)N[C@H]1[C@H](O[C@H]2[C@H](O)[C@@H](NC(C)=O)C(O)O[C@@H]2CO)O[C@H](CO)[C@@H](O[C@@H]2O[C@H](CO)[C@@H](O[C@@H]3O[C@H](CO)[C@@H](O)[C@H](O)[C@H]3NC(C)=O)[C@H](O)[C@H]2NC(C)=O)[C@@H]1O (stereo partly shown) [CO4],increased AMF colonization,no further increase
complete competition,complete competition,complete competition,complete competition,CC(=O)N[C@H]1[C@H](O[C@H]2[C@H](O)[C@@H](NC(C)=O)[C@H](O[C@H]3[C@H](O)[C@@H](NC(C)=O)[C@H](O[C@H]4[C@H](O)[C@@H](NC(C)=O)C(O)O[C@@H]4CO)O[C@@H]3CO)O[C@@H]2CO)O[C@H](CO)[C@@H](O[C@@H]2O[C@H](CO)[C@@H](O[C@@H]3O[C@H](CO)[C@@H](O[C@@H]4O[C@H](CO)[C@@H](O[C@@H]5O[C@H](CO)[C@@H](O)[C@H](O)[C@H]5NC(C)=O)[C@H](O)[C@H]4NC(C)=O)[C@H](O)[C@H]3NC(C)=O)[C@H](O)[C@H]2NC(C)=O)[C@@H]1O (stereo partly shown) [CO8],,
